Results published in publication PMC12207910 (European journal of pharmaceutical sciences : official …, 2024).
Like-named read-outs stand apart in the source and are kept apart here. Non-standard residues stand in square brackets, D forms with d. Residues, ends and D or L forms follow the SMILES beside them. Dip = N[C@H](C(=O)O)C(c1ccccc1)c1ccccc1; hArg = N=C(N)NCCCC[C@H](N)C(=O)O; Agp = N=C(N)NC[C@H](N)C(=O)O

Legend:
[1] = test system: human red blood cells (hRBC); experiment: Hemolytic activity; format: cell-based; conditions: concentration at which 50% hemolysis was observed
[2] = test system: Klebsiella pneumonia (ATCC BAA-2470), carbapenem resistant; conditions: Carbapenem resistant strain
[3] = test system: E. coli (ATCC BAA-2452) biofilm; experiment: Antibiofilm activity, XTT assay; format: cell-based, Escherichia coli
Procedure, shortened: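 Bacterial suspensions at 5×10^5 CFU/mL in MH broth were grown 24 h at 37 °C to form biofilms, then washed twice with PBS. […] Biofilms were rewashed, then given XTT plus phenazine methosulfate for 1 h in the dark at 37 °C, and A492 was read. Percentage decrease versus untreated wells; triplicate, run twice.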

[4] = test system: Pseudomonas aeruginosa (ATCC 10145)
[5] = test system: P. aeruginosa (ATCC 27883); conditions: highest MIC of three independent experiments
[6] = test system: Acinetobacter baumannii (ATCC BAA1605), ciprofloxacin resistant; conditions: Ciprofloxacin resistant strain
[7] = test system: Escherichia coli (ATCC BAA-2452), NDM-1
[8] = test system: Pseudomonas aeruginosa (ATCC BAA-1744), imipenem resistant; conditions: Imipenem resistant strain
E. coli (ATCC 25922) [9] = conditions: highest MIC of three independent experiments
[10] = test system: Klebsiella pneumonia (ATCC 13883)
[11] = test system: E. coli (ATCC 25922) and E. coli (ATCC BAA-2452); experiment: Resistance development study, repeated exposure; format: cell-based; conditions: E. coli strains; 18 exposures
E. coli (ATCC BAA-2452) = format: cell-based, Escherichia coli; conditions: E. coli (ATCC BAA-2452)
S. aureus (ATCC 29213) [12] = conditions: highest MIC of three independent experiments
E. coli (ATCC 25922) [13] = conditions: cited from earlier work
[14] = test system: human red blood cells (hRBC); conditions: cited from earlier work
S. aureus (ATCC 29213) [15] = conditions: cited from earlier work
MRSA (ATCC BAA-1556) = conditions: cited from earlier work
[16] = test system: P. aeruginosa (ATCC 27883); conditions: cited from earlier work

N=C(N)NCCC[C@@H]1NC(=O)[C@H](CCCNC(=N)N)NC(=O)[C@H](CCCNC(=N)N)NC(=O)[C@H](C(c2ccccc2)c2ccccc2)NC(=O)[C@H](C(c2ccccc2)c2ccccc2)NC(=O)[C@H](Cc2c[nH]c3ccccc23)NC1=O [1a, c[Arg-Arg-Arg-Trp-Dip-Dip]] (cyclo([Dip][Dip]RRRW))
HC50 [1]: 50 µg/mL

N=C(N)NCCC[C@@H]1NC(=O)[C@H](CCCNC(=N)N)NC(=O)[C@H](C(c2ccccc2)c2ccccc2)NC(=O)[C@H](Cc2c[nH]c3ccccc23)NC(=O)[C@H](C(c2ccccc2)c2ccccc2)NC(=O)[C@H](CCCNC(=N)N)NC1=O [1b, c[Arg-Arg-Arg-Dip-Trp-Dip]] (cyclo([Dip]RRR[Dip]W))
HC50 [1]: 75 µg/mL

N=C(N)NCCC[C@@H]1NC(=O)[C@H](CCCNC(=N)N)NC(=O)[C@H](Cc2c[nH]c3ccccc23)NC(=O)[C@H](C(c2ccccc2)c2ccccc2)NC(=O)[C@H](C(c2ccccc2)c2ccccc2)NC(=O)[C@H](CCCNC(=N)N)NC1=O [1c, c[Arg-Arg-Arg-Dip-Dip-Trp]] (cyclo([Dip][Dip]WRRR))
HC50 [1]: 65 µg/mL

N=C(N)NCCC[C@@H]1NC(=O)[C@H](CCCNC(=N)N)NC(=O)[C@H](CCCNC(=N)N)NC(=O)[C@H](C(c2ccccc2)c2ccccc2)NC(=O)[C@H](C(c2ccccc2)c2ccccc2)NC(=O)[C@H](Cc2c[nH]c3ccccc23)NC(=O)[C@H](CCCNC(=N)N)NC1=O [3a, c[Arg-Arg-Arg-Arg-Trp-Dip-Dip]] (cyclo([Dip][Dip]RRRRW))
HC50 [1]: 85 µg/mL

N=C(N)NCCC[C@@H]1NC(=O)[C@H](CCCNC(=N)N)NC(=O)[C@H](Cc2c[nH]c3ccccc23)NC(=O)[C@H](C(c2ccccc2)c2ccccc2)NC(=O)[C@H](C(c2ccccc2)c2ccccc2)NC(=O)[C@H](CCCNC(=N)N)NC(=O)[C@H](CCCNC(=N)N)NC1=O [3c, c[Arg-Arg-Arg-Arg-Dip-Dip-Trp]] (cyclo([Dip][Dip]WRRRR))
HC50 [1]: 100 µg/mL

N=C(N)NCCC[C@@H]1NC(=O)[C@H](CCCNC(=N)N)NC(=O)[C@H](CCCNC(=N)N)NC(=O)[C@H](Cc2c[nH]c3ccccc23)NC(=O)[C@H](C(c2ccccc2)c2ccccc2)NC(=O)[C@H](Cc2c[nH]c3ccccc23)NC(=O)[C@H](CCCNC(=N)N)NC1=O [5a, c[Arg-Arg-Arg-Arg-Trp-Dip-Trp]] (cyclo([Dip]WRRRRW))
HC50 [1]: 220 µg/mL

CC(C)C[C@@H]1NC(=O)[C@H](C(c2ccccc2)c2ccccc2)NC(=O)[C@H](CCCNC(=N)N)NC(=O)[C@H](CCCNC(=N)N)NC(=O)[C@H](CCCNC(=N)N)NC(=O)[C@H](CCCNC(=N)N)NC(=O)[C@H](C(c2ccccc2)c2ccccc2)NC1=O [6a, c[Arg-Arg-Arg-Arg-Dip-Leu-Dip]] (cyclo([Dip]L[Dip]RRRR))
HC50 [1]: 155 µg/mL

N=C(N)NC[C@@H]1NC(=O)[C@H](CNC(=N)N)NC(=O)[C@H](CNC(=N)N)NC(=O)[C@H](C(c2ccccc2)c2ccccc2)NC(=O)[C@H](Cc2c[nH]c3ccccc23)NC(=O)[C@H](C(c2ccccc2)c2ccccc2)NC(=O)[C@H](CNC(=N)N)NC1=O [7a, c[Agp-Agp-Agp-Agp-Dip-Trp-Dip]] (cyclo([Agp][Agp][Agp][Agp][Dip]W[Dip]))
HC50 [1]: 240 µg/mL

N=C(N)NCCCC[C@@H]1NC(=O)[C@H](CCCNC(=N)N)NC(=O)[C@H](CCCCNC(=N)N)NC(=O)[C@H](C(c2ccccc2)c2ccccc2)NC(=O)[C@H](Cc2c[nH]c3ccccc23)NC(=O)[C@H](C(c2ccccc2)c2ccccc2)NC(=O)[C@H](CCCNC(=N)N)NC1=O [7c, c[hArg-Arg-hArg-Arg-Dip-Trp-Dip]] (cyclo([Dip]W[Dip][hArg]R[hArg]R))
HC50 [1]: 160 µg/mL

Polymyxin B
MIC Klebsiella pneumonia (ATCC BAA-2470) [2]: 1.5 µg/mL | reduction in biofilm mass ([3]; at 2× the MIC): 61% | reduction in biofilm mass ([3]; at MIC): 46% | HC50 [1]: >500 µg/mL | MIC Pseudomonas aeruginosa (ATCC 10145) [4]: 0.7 µg/mL | MIC P. aeruginosa (ATCC 27883) [5]: 0.7 µg/mL | MIC Acinetobacter baumannii (ATCC BAA1605) [6]: 0.7 µg/mL | MIC Escherichia coli (ATCC BAA-2452) [7]: 0.7 µg/mL | MIC Pseudomonas aeruginosa (ATCC BAA-1744) [8]: 0.7 µg/mL | MIC E. coli (ATCC 25922) (E. coli (ATCC 25922) [9]): 0.7 µg/mL | MIC Klebsiella pneumonia (ATCC 13883) [10]: 6.2 µg/mL | change in MIC after repeated exposure (resistance development) [11]: negligible changes in the MIC values | MIC CaCl2 (E. coli (ATCC BAA-2452); CaCl2 2 mM): 0.7 µg/mL | MIC KCl (E. coli (ATCC BAA-2452); KCl […]): 0.7 µg/mL | MIC Control (E. coli (ATCC BAA-2452); MH media without salt ions or serum): 0.7 µg/mL | MIC MgCl2 (E. coli (ATCC BAA-2452); MgCl2 1 mM): 1.5 µg/mL | MIC NH4Cl (E. coli (ATCC BAA-2452); NH4Cl 6 mM): 0.7 µg/mL | MIC NaCl (E. coli (ATCC BAA-2452); NaCl 150 mM): 0.7 µg/mL | MIC FBS (25%) (E. coli (ATCC BAA-2452); fetal bovine serum 25%): 3.1 µg/mL | MIC S. aureus (ATCC 29213) (S. aureus (ATCC 29213) [12]): 0.7 µg/mL

c[Arg-Arg-Arg-Arg-Nal-Nal-Nal] [8b]
MIC E. coli (ATCC 25922) (E. coli (ATCC 25922) [13]): 25 µg/mL | HC50 [14]: 80 µg/mL | MIC S. aureus (ATCC 29213) (S. aureus (ATCC 29213) [15]): 3.1 µg/mL | MIC MRSA (ATCC BAA-1556) (MRSA (ATCC BAA-1556)): 3.1 µg/mL | MIC P. aeruginosa (ATCC 27883) [16]: 12.5 µg/mL

cyclo(RRRR[Dip][Dip][Dip]) [8a]
MIC E. coli (ATCC 25922) (E. coli (ATCC 25922) [13]): 12.5 µg/mL | HC50 [14]: 70 µg/mL | MIC S. aureus (ATCC 29213) (S. aureus (ATCC 29213) [15]): 3.1 µg/mL | MIC MRSA (ATCC BAA-1556) (MRSA (ATCC BAA-1556)): 3.1 µg/mL | MIC P. aeruginosa (ATCC 27883) [16]: 12.5 µg/mL
